Data set [1] deals with Hepatitis B virus. Nature of the data set: Antiviral activity against Hepatitis B virus infected in human HepG2(2.2.15) cells assessed as suppression of HBsAg secretion by ELISA. The class given is functional, organism-based. In general terms: An ELISA detects its analyte on a solid surface through an enzyme-linked reagent.
In data set [2] the test system is Hepatitis B virus. Nature of the data set: Antiviral activity against Hepatitis B virus infected in human HepG2(2.2.15) cells assessed as suppression of HbeAg secretion by ELISA. The class given is functional, organism-based.
Data set [3] is described as follows: Cytotoxicity against human HepG2(2.2.15) cells by MTT assay. The class given is cell-based. The settings on record: HepG2(2.2.15) cells. An outline of the steps: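 HepG2 2.2.15 cells were exposed to compounds and viability was read by a modified MTT method. CC50 is the concentration giving 50% cytotoxicity. Values are means of at least two experiments.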
(Tetrazolium dyes change colour on reduction, which living cells bring about.)

In data set [4] the test system is Hepatitis B virus. Nature of the data set: Antiviral activity against Hepatitis B virus infected in human HepG2(2.2.15) cells assessed as inhibition of viral DNA replication by RT-PCR analysis. The class given is functional, organism-based.
The subject of data set [5] is Hepatitis B virus. Nature of the data set: Selectivity ratio of CC50 for human HepG2(2.2.15) cells to IC50 for Hepatitis B virus infected in human HepG2.2.15 cells assessed as suppression of HBsAg secretion. The class given is cell-based. The following applies: read-out: Ratio CC50/IC50. An outline of the steps: (§1)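 The selectivity index was calculated as CC50/IC50. CC50 is MTT cytotoxicity in HepG2 2.2.15 cells. No index was given where a value could not be obtained.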

Data set [6] has as its system Hepatitis B virus. In words: Selectivity ratio of CC50 for human HepG2(2.2.15) cells to IC50 for Hepatitis B virus infected in human HepG2(2.2.15) cells assessed as inhibition of viral replication. The class given is cell-based. The following applies: read-out: Ratio CC50/IC50. An outline of the steps: as §1
Data set [7] relates to Hepatitis B virus. In words: Selectivity ratio of CC50 for human HepG2(2.2.15) cells to IC50 for Hepatitis B virus infected in human HepG2(2.2.15) cells assessed as suppression of HBeAg secretion. Format: cell-based. The settings on record: read-out: Ratio CC50/IC50. Summed up: as §1

SMILES strings stand for the structures.

The term IC50 denotes the point on the concentration scale where inhibition reaches its midpoint. By CC50 is commonly meant the concentration giving 50% cytotoxicity. A higher CC50 goes with better tolerance by the cells. As to `COCC(=O)O[C@H]1CC[C@@]2(C)C(=CC[C@]3(O)[C@@H]2C[C@@H](OC(=O)/C=C(\C)C(C)C)[C@@]2(C)[C@]3(O)CC[C@@]2(O)C(C)=O)C1`, the IC50 was 70.4 µM in data set [1], more than 836 µM in data set [2] and 104 µM in data set [4]. Further, in data set [3], the CC50 was determined as 102 µM. Also, in data set [5], the selectivity ratio was 1.4.

With `CCOCC(=O)O[C@H]1CC[C@@]2(C)C(=CC[C@]3(O)[C@@H]2C[C@@H](OC(=O)/C=C(\C)C(C)C)[C@@]2(C)[C@]3(O)CC[C@@]2(O)C(C)=O)C1`, the IC50 is 68.2 µM in data set [1], more than 153 µM in data set [2] and 13.8 µM in data set [4]. For the same compound, the CC50 in data set [3] was 116 µM. Also, the figures for the selectivity ratio in data set [5] and in data set [6] were 1.7 and 8.4, respectively.

With `CC(=O)[C@]1(O)CC[C@@]2(O)[C@]1(C)[C@H](OC(=O)/C=C(\C)C(C)C)C[C@@H]1[C@@]3(C)CC[C@H](OC(=O)COc4ccccc4)CC3=CC[C@]12O`, the IC50 was determined as 76.7 µM in data set [1], 96.1 µM in data set [2] and 41 µM in data set [4]. Moreover, the CC50 in data set [3] is 319 µM. Also, the selectivity ratio in data set [7] worked out at 3.3; in data set [5] it was 4.2; in data set [6], 7.8.

`CC(=O)[C@]1(O)CC[C@@]2(O)[C@]1(C)[C@H](OC(=O)/C=C(\C)C(C)C)C[C@@H]1[C@@]3(C)CC[C@H](OC(=O)CC#N)CC3=CC[C@]12O`: the figures for the IC50 in data set [1], in data set [2] and in data set [4] were 100 µM, more than 161 µM and 7.32 µM, respectively. The compound also yielded a CC50 in data set [3] of 122 µM. The values for the selectivity ratio in data set [5] and in data set [6] were 1.2 and 10.5, respectively.

As to `CC(=O)[C@]1(O)CC[C@@]2(O)[C@]1(C)[C@H](OC(=O)/C=C(\C)C(C)C)C[C@@H]1[C@@]3(C)CC[C@H](OC(=O)CN(C)C)CC3=CC[C@]12O`, the IC50 in data set [1] is 87.2 µM; in data set [2], more than 749 µM; in data set [4] it was 13.8 µM. In data set [3], this compound showed a CC50 of 50.5 µM. In data set [6], the selectivity ratio worked out at 3.6.

As to `CC(=O)[C@]1(O)CC[C@@]2(O)[C@]1(C)[C@H](OC(=O)/C=C(\C)C(C)C)C[C@@H]1[C@@]3(C)CC[C@H](OC(=O)/C=C/n4ccnc4)CC3=CC[C@]12O`, the IC50 turned out to be 18.7 µM in data set [1], 13.2 µM in data set [2] and 7.48 µM in data set [4]. In addition, the CC50 in data set [3] is more than 1460 µM. The selectivity ratio in data set [7] is more than 111; in data set [5], more than 78; in data set [6] it was more than 195.

For `CC(=O)[C@]1(O)CC[C@@]2(O)[C@]1(C)[C@H](OC(=O)/C=C(\C)C(C)C)C[C@@H]1[C@@]3(C)CC[C@H](OC(=O)c4cc5ccccc5[nH]4)CC3=CC[C@]12O`, the IC50 in data set [1] came to 21.7 µM; in data set [2] it was 33.7 µM; in data set [4], 3.63 µM. For the same compound, the CC50 in data set [3] came out at 36.7 µM. For the same compound, the selectivity ratio in data set [7] was determined as 1.1; in data set [5] it was 1.7; in data set [6], 10.1.

Take `CC(=O)[C@]1(O)CC[C@@]2(O)[C@]1(C)[C@H](OC(=O)/C=C(\C)C(C)C)C[C@@H]1[C@@]3(C)CC[C@H](OC(=O)c4cccnc4)CC3=CC[C@]12O`: the IC50 is 20.8 µM in data set [1], more than 1040 µM in data set [2] and 4.05 µM in data set [4]. Besides, the midpoint of cytotoxicity in data set [3], the CC50, lay at 50.4 µM. For the same compound, the selectivity ratio was found to be 2.4 in data set [5] and 12.4 in data set [6].

Turning to `CC(=O)[C@]1(O)CC[C@@]2(O)[C@]1(C)[C@H](OC(=O)/C=C(\C)C(C)C)C[C@@H]1[C@@]3(C)CC[C@H](OC(=O)c4cnccn4)CC3=CC[C@]12O`, the IC50 in data set [1] is 95.5 µM; in data set [2], less than 50.3 µM; in data set [4], 47.9 µM. This compound registered a CC50 in data set [3] of 61.3 µM. Besides, the selectivity ratio is more than 1.2 in data set [7] and 1.3 in data set [6].

Turning to `CC(=O)[C@]1(O)CC[C@]23OC(C)(C)O[C@]24CC=C2C[C@@H](O)CC[C@]2(C)[C@H]4C[C@@H](OC(=O)/C=C(\C)C(C)C)[C@@]31C`, the IC50 in data set [1] is 168 µM; in data set [2], more than 1720 µM; in data set [4] it was 218 µM. The compound further had a CC50 in data set [3] of 512 µM. The selectivity ratio came to 3 in data set [5] and 2.3 in data set [6].

For `CC(=O)N1CCC[C@H]1C(=O)O[C@H]1CC[C@@]2(C)C(=CC[C@]3(O)[C@@H]2C[C@@H](OC(=O)/C=C(\C)C(C)C)[C@@]2(C)[C@]3(O)CC[C@@]2(O)C(C)=O)C1`, the figures for the IC50 in data set [1], in data set [2] and in data set [4] were 70.7 µM, more than 638 µM and 65.7 µM, respectively. The compound further yielded a CC50 in data set [3] of 106 µM. The selectivity ratio in data set [5] turned out to be 1.5; in data set [6] it was 1.6.

With `CC(=O)N1CCC(C(=O)O[C@H]2CC[C@@]3(C)C(=CC[C@]4(O)[C@@H]3C[C@@H](OC(=O)/C=C(\C)C(C)C)[C@@]3(C)[C@]4(O)CC[C@@]3(O)C(C)=O)C2)CC1`, the IC50 is 93.2 µM in data set [1], less than 62.1 µM in data set [2] and 54.8 µM in data set [4]. Further, in data set [3], the CC50 was found to be 62.1 µM. Further, the selectivity ratio in data set [7] was more than 1; in data set [6] it was 1.1.

With `CC(=O)[C@]1(O)CC[C@@]2(O)[C@]1(C)[C@H](OC(=O)/C=C(\C)C(C)C)C[C@@H]1[C@@]3(C)CC[C@H](OC(=O)COCC(=O)O)CC3=CC[C@]12O`, the IC50 in data set [1] was 524 µM; in data set [2] it was 115 µM; in data set [4] it was 164 µM. In data set [3], this compound came in with a CC50 of 274 µM. For the same compound, the selectivity ratio in data set [7] worked out at 2.4; in data set [6] it was 1.7.

`CC(=O)[C@]1(O)CC[C@@]2(O)[C@]1(C)[C@H](OC(=O)/C=C(\C)C(C)C)C[C@@H]1[C@@]3(C)CC[C@H](OC(=O)CCCC(=O)O)CC3=CC[C@]12O`: the IC50 in data set [1] is more than 385 µM; in data set [2], more than 385 µM; in data set [4] it was 289 µM. Besides, half-maximal cytotoxicity in data set [3] (CC50) was put at 310 µM. The selectivity ratio in data set [6] amounted to 1.1.

As for `COP(=O)(OC)O[C@H]1CC[C@@]2(C)C(=CC[C@]3(O)[C@@H]2C[C@@H](OC(=O)/C=C(\C)C(C)C)[C@@]2(C)[C@]3(O)CC[C@@]2(O)C(C)=O)C1`, the results for the IC50 in data set [1], in data set [2] and in data set [4] were more than 1750 µM, more than 1750 µM and 105 µM, respectively. Further, the CC50 in data set [3] came out at 560 µM. In addition, in data set [6], the selectivity ratio came out at 5.3.

Regarding `COCC(=O)O[C@H]1CC[C@@]2(C)C(=CC[C@]3(O)[C@@H]2C[C@@H](OC(=O)/C=C(\C)C(C)C)[C@@]2(C)[C@]3(O)CC[C@@]2(OC(=O)COC)C(C)=O)C1`, the IC50 was 331 µM in data set [1], more than 1400 µM in data set [2] and 288 µM in data set [4]. This compound also yielded a CC50 in data set [3] of more than 1400 µM. Further, the selectivity ratio is more than 4.2 in data set [5] and more than 4.9 in data set [6].

As for `CC(=O)[C@]1(OC(=O)/C=C/c2ccccc2Cl)CC[C@@]2(O)[C@]1(C)[C@H](OC(=O)/C=C(\C)C(C)C)C[C@@H]1[C@@]3(C)CC[C@H](OC(=O)/C=C/c4ccccc4Cl)CC3=CC[C@]12O`, the IC50 in data set [1] is 599 µM; in data set [2] it was more than 257 µM; in data set [4], more than 148 µM. This compound displayed a CC50 in data set [3] of more than 538 µM. In data set [5], the selectivity ratio came to 1.6.

`CC(=O)[C@]1(OC(=O)/C=C/c2ccc3c(c2)OCO3)CC[C@@]2(O)[C@]1(C)[C@H](OC(=O)/C=C(\C)C(C)C)C[C@@H]1[C@@]3(C)CC[C@H](OC(=O)/C=C/c4ccc5c(c4)OCO5)CC3=CC[C@]12O`: the IC50 in data set [1] was 575 µM; in data set [2], 407 µM; in data set [4], more than 201 µM. The same compound gave a CC50 in data set [3] of more than 1020 µM. The selectivity ratio in data set [7] is more than 2.5; in data set [5], more than 1.8.

With `CC(=O)[C@]1(OC(=O)/C=C/c2cc(F)cc(F)c2)CC[C@@]2(O)[C@]1(C)[C@H](OC(=O)/C=C(\C)C(C)C)C[C@@H]1[C@@]3(C)CC[C@H](OC(=O)/C=C/c4cc(F)cc(F)c4)CC3=CC[C@]12O`, the IC50 was more than 1580 µM in data set [1], more than 1580 µM in data set [2] and 183 µM in data set [4]. The CC50 in data set [3] is more than 1580 µM. Also, in data set [6], the selectivity ratio was more than 8.7.

As to `CC(=O)[C@]1(O)CC[C@@]2(O)[C@]1(C)[C@H](OC(=O)/C=C(\C)C(C)C)C[C@@H]1[C@@]3(C)CCC(=O)CC3=CC(=O)[C@]12O`, the values for the IC50 in data set [1], in data set [2] and in data set [4] were 205 µM, more than 1630 µM and 113 µM, respectively. The compound also showed a CC50 in data set [3] of 155 µM. Further, the selectivity ratio in data set [6] is 1.4.

For the compound `CC(=O)[C@]1(O)CC[C@@]2(O)[C@]1(C)[C@H](OC(=O)/C=C(\C)C(C)C)C[C@@H]1[C@@]3(C)CC[C@H](O)C[C@@]34O[C@H]4C[C@]12O`, the IC50 in data set [1] amounted to 189 µM; in data set [2], 1140 µM; in data set [4], 184 µM. In data set [3], this compound returned a CC50 of 226 µM. Moreover, the selectivity ratio in data set [5] and in data set [6] was 1.2 throughout.

Consider `C/C(=C\C(=O)O[C@@H]1C[C@@H]2[C@@]3(C)CC[C@H](O)CC3=CC[C@@]2(O)[C@@]2(O)CC[C@@](O)(C(C)O)[C@@]12C)C(C)C` (some centres not stated), for which the IC50 is 307 µM in data set [1], more than 1050 µM in data set [2] and 172 µM in data set [4]. The compound further had a CC50 in data set [3] of 217 µM. Moreover, in data set [6], the selectivity ratio came to 1.3.

The record behind these values is ChEMBL document CHEMBL2021791, “Synthesis, structure-activity relationships and biological evaluation of caudatin derivatives as novel anti-hepatitis B virus agents” (Bioorg Med Chem, 2012).
